These results are taken from ChEMBL document CHEMBL1157979, “Chromone derivatives from the filamentous fungus Lachnum sp. BCC 2424” (J Nat Prod, 2006).

The structures appear in SMILES notation. Converted amounts (≈) assume the structure as drawn. The source made the active and inactive calls. The rule behind the calls is not given here.

In assay [1] the test system is Candida albicans. In words: Antifungal activity against Candida albicans by MTT assay. It is filed as functional, organism-based. An outline of the steps:
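Tested against Candida albicans strain ATCC 90028 with a modified colorimetric method that uses tetrazolium salt (MTT) reduction as the read-out.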
(Tetrazolium assays rely on reduction of a dye to a coloured formazan, in cell work by metabolically active cells.)

In assay [2] the test system is KB. Briefly: Cytotoxicity against human KB cells by MTT assay. The assay is classed as functional, cell-based.
Assay [3] deals with BC1. In words: (§1) Cytotoxicity against human BC1 cells by MTT assay. It is filed as functional, cell-based.
In assay [4] the test system is Mycobacterium tuberculosis. Briefly: Antimicrobial activity against Mycobacterium tuberculosis H37Ra by Microplate Alamar blue assay. It is filed as functional. A digest of the protocol:
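Whole-cell growth inhibition of M. tuberculosis H37Ra read by Microplate Alamar Blue Assay; value reported as minimum inhibitory concentration; isoniazid and kanamycin sulfate as reference drugs.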
A general note: Resazurin is reduced to fluorescent resorufin, in cell work by metabolically active cells.

The test system of assay [5] is Plasmodium falciparum. Briefly: Antimalarial activity after 42 hrs against Plasmodium falciparum K1. Particulars: K1, 42 h.
A short description of assay [6]: as §1. It is filed as functional, cell-based.

By IC50 is commonly meant the concentration needed to halve the response being measured. Low readings indicate greater potency, high ones weaker potency. Broadly, the MIC is the least concentration at which growth counts as inhibited. Higher therefore signals a less susceptible organism.

For the compound `CC(=O)C[C@]1(O)C(=O)c2c(O)cc(CO)cc2O[C@@]1(C)[C@@H]1CCC(=O)O1`, the result in assay [1], in assay [2], in assay [3] and in assay [4] was inactive.
Take `C[C@]1([C@@H]2CCC(=O)O2)CC(=O)c2c(O)cc(CO)cc2O1`: the result in assay [1], in assay [2], in assay [3] and in assay [4] was inactive.
As for `Cc1cc(O)c2c(=O)c(O)c(C)oc2c1`, the outcome in assay [1], in assay [2], in assay [3] and in assay [4] was inactive.
Take `C[C@H]1[C@@H](O)O[C@@H]2O[C@@]3(C)CC[C@H]4[C@H](C)CC[C@@H]1[C@@]24OO3` [ARTENIMOL]: in assay [5], half-maximal inhibition (IC50) required 3.7 nM. In other words, the single-digit nanomolar range.
Turning to `Cc1c2ccncc2c(C)c2c1[nH]c1ccccc12` [ELLIPTECINE], the half-inhibitory concentration (IC50) in assay [2] turned out to be 0.24 µg/mL (≈ 0.974 µM); in assay [6], 0.22 µg/mL (≈ 0.893 µM).
`NNC(=O)c1ccncc1` [ISONIAZID] came in with a minimal inhibitory concentration (MIC) in assay [4] of 0.05 µg/mL (≈ 0.365 µM).
`NC[C@H]1O[C@H](O[C@H]2[C@H](O)[C@@H](O[C@H]3O[C@H](CO)[C@@H](O)[C@H](N)[C@H]3O)[C@H](N)C[C@@H]2N)[C@H](O)[C@@H](O)[C@@H]1O.O=S(=O)(O)O` [KANAMYCIN SULFATE] registered an MIC in assay [4] of 2.5 µg/mL.
Regarding `Cc1oc2cc(CO)cc(O)c2c(=O)c1O` [LACHNONE B], the outcome in assay [1], in assay [2] and in assay [3] was inactive. In assay [4], this compound registered a minimal inhibitory concentration (MIC) of 200 µg/mL (≈ 900 µM).
`C[C@@]1([C@@H]2CCC(=O)O2)Oc2cc(CO)cc(O)c2C(=O)[C@H]1O` [LACHNONE D]: the outcome in assay [1], in assay [2] and in assay [3] was inactive. The compound also returned an MIC in assay [4] of 200 µg/mL (≈ 649 µM).
